# Experimental data from different studies.
# Target: Serine/threonine-protein kinase PLK1 (PLK1, Homo sapiens, UniProt P53350)
Compound,read-out,mode,technique,cell line,concentration,measurement,value
CCOc1cc(-c2nncn2C)ccc1Nc1ncc2cc(C)nc(NCC(C)(C)C)c2n1,enzyme activity,inhibitor,FRET,,1 µM,inhibition,17%
CN(c1ccnc(CNc2nc(Nc3ccc4c(c3)CC(=O)N4)ncc2C(F)(F)F)n1)S(C)(=O)=O,cell-free assay,,competition with immobilised ligand,,1 µM,remaining binding,7.6%
N#CCCc1ccc2c(c1)-c1[nH]c3ccc([N+](=O)[O-])cc3c1CC(=O)N2,cell-free assay,,,,0.5 µM,remaining signal,101%
Nc1nc(NC2CCCCC2)sc1C(=O)c1ccccc1,enzyme activity,inhibitor,,,10 µM,remaining activity,82%
CCN(CC)CCNC(=O)c1c(C)[nH]c(/C=C2\C(=O)Nc3ccc(F)cc32)c1C,enzyme activity,inhibitor,,,1 µM,remaining activity,110%
CC(=O)C1=C(C)N(c2cccc(C(F)(F)F)c2)C(=O)N[C@@H]1c1ccc(C#N)nc1,cell-free assay,,competition with immobilised ligand,,1 µM,remaining binding,100%
COc1cc2ncnc(Nc3ccc(Oc4ccccc4)cc3C)c2cc1OC,enzyme activity,inhibitor,,,1 µM,inhibition,3%
Cc1c(NC(=O)c2cc(C(N)=O)nc3cc(F)ccc23)c(C(F)(F)F)nn1Cc1ccc(C(C)(C)C)cc1,cell-free assay,,competition with immobilised ligand,,1 µM,remaining binding,99%
Cc1[nH]c(/C=C2\C(=O)Nc3ccc(F)cc32)c(C)c1C(=O)N[C@H]1CCN(C(=O)N(C)C)C1,enzyme activity,inhibitor,,,1 µM,remaining activity,122%
O=C(Nc1cccnn1)N1CC(C/C=C/c2cncc(Oc3ccc(C(F)(F)F)cn3)n2)C1,cell-free assay,,competition with immobilised ligand,,1 µM,remaining binding,87%
Cn1c(=O)n(-c2ccc(C(C)(C)C#N)cc2)c2c3cc(-c4cnc5ccccc5c4)ccc3ncc21,enzyme activity,inhibitor,,,10 µM,remaining activity,95%
Cc1cc(NC(=O)c2cccc3cc(-c4cccc5[nH]nc(N)c45)ccc23)ccc1F,enzyme activity,inhibitor,,,0.1 µM,activity vs control,92%
CCN1CCN(Cc2ccc(NC(=O)c3ccc(C)c(Oc4ccnc5[nH]ccc45)c3)cc2C(F)(F)F)CC1,target engagement in cells,inhibitor,chemoproteomics,Huh-7,1 µM,inhibition,-16.2%
O=C(Nc1cnn(-c2csc(C(=O)NC3COC3)c2)c1)Nc1ccccc1Cl,enzyme activity,inhibitor,,,5 µM,remaining activity,97%
CC(C)CC(=O)N1CCc2nc(-c3ccc(Br)cc3)nc(N(C)Cc3ccccc3)c2C1,cell-free assay,,competition with immobilised ligand,,0.1 µM,remaining binding,100%
CN(C)C1CCN(CC#Cc2nn(C3CCCC3)c3nc(NCc4ccccc4)ncc23)C1 (stereo not drawn),enzyme activity,inhibitor,FRET,,1 µM,inhibition,-5%
CNC(=O)Nc1ccc2c(c1)CC[C@@]21OC(=O)N(CC(=O)N(Cc2ccc(F)cc2)[C@@H](C)C(F)(F)F)C1=O,cell-free assay,,competition with immobilised ligand,,1 µM,remaining binding,63%
CC(C)(C)C(=O)c1sc(NC2CCCCC2)nc1N,enzyme activity,inhibitor,,,10 µM,remaining activity,93%
CN(c1ncccc1CNc1nc(Nc2ccc3c(c2)CC(=O)N3)ncc1C(F)(F)F)S(C)(=O)=O,enzyme activity,inhibitor,,,1 µM,inhibition,22.1%
O=C(Nc1cnn(-c2csc(C(=O)NC3COC3)c2)c1)Nc1c(F)cccc1Cl,enzyme activity,inhibitor,,,5 µM,remaining activity,95.5%
CCCOc1ccc(OC)c(F)c1C(=O)c1ccc(C(=O)N[C@@H]2CNC[C@H]2NC(=O)c2ccc3[nH]ncc3c2)cc1,enzyme activity,inhibitor,,,10 µM,remaining activity,105%
Cc1ccc(NC(=O)c2ccc(CN3CCN(C)CC3)cc2)cc1Nc1nc(-c2cccnc2)cs1,cell-free assay,,,,0.5 µM,remaining signal,101%
CNCc1ccccc1-c1csc([C@@H](C)Nc2nc(C)nc3cc(OC)c(OC)cc23)c1,cell-free assay,,competition with immobilised ligand,,1 µM,remaining binding,80%
C=CC(=O)Nc1cc(Nc2nccc(Nc3cc(Cl)c(F)cc3C(C)(C)O)n2)c(OC)cc1N1CC[C@@H](N(C)C)C1,enzyme activity,inhibitor,,,1 µM,inhibition,11%
CC(C)(C)c1nc2c(s1)c1nc(N)ncc1c1ccc(NS(=O)(=O)c3c(F)cccc3F)c(F)c12,enzyme activity,inhibitor,radiometric,,1 µM,remaining activity,101%
FC(F)c1nc2ccccc2n1-c1nc(N2CCOCC2)nc(N2CCOCC2)n1,enzyme activity,inhibitor,,,10 µM,remaining activity,75%
COc1cc(Nc2cnc(C#N)c(O[C@H](C)CN(C)C)n2)ncc1-c1cnn(C)c1,enzyme activity,inhibitor,radiometric,,1 µM,remaining activity,88%
CSc1nc(C)c(-c2ccnc(Nc3ccc(N4CCOCC4)cc3)c2)[nH]1,enzyme activity,inhibitor,,,10 µM,inhibition,6.3%
Cc1cc(NC(=O)c2cccc(S(F)(F)(F)(F)F)c2)cc(-n2ccn3nc(-c4cccnc4)cc23)c1,cell-free assay,,competition with immobilised ligand,,1 µM,remaining binding,95.3%
COc1cc(Nc2c(C#N)cnc3cc(OCCCN4CCN(C)CC4)c(OC)cc23)c(Cl)cc1Cl,cell-free assay,,,,0.5 µM,remaining signal,93.8%
FC(F)(F)Oc1cccc(-c2cnc3ccc(-c4ccncc4)nn23)c1,enzyme activity,inhibitor,radiometric,,1 µM,activity vs control,93%
O=C(CSc1nc2nccnc2c(=O)n1CCc1ccccc1)Nc1nccs1,enzyme activity,inhibitor,,,10 µM,inhibition,8%
O=C1Nc2ccc(Cl)cc2C1=Cc1cc(Cl)c(O)c(Cl)c1,cell-free assay,,,,0.5 µM,remaining signal,99.8%
